# ROMK primary: ROMK potassium channel modulators, primary screen, cell-based, thallium flux, MLSMR library; ATP-sensitive inward rectifier potassium channel 1 (Homo sapiens), P48048; AID 1918, 2009; hit rate 2% among 130,000; Tet-inducible ROMK, thallium flux fluorescence; actives lie on both sides; B-score at 10 µM;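 active = signal ratio slope over the read window, or its plate-corrected B-score, at least 3 SD from the plate mean, either direction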;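 also: B-score of the F/F0 ratio slope over 7 to 12 s after thallium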
# Target sequence (P48048 whole entry, looked up): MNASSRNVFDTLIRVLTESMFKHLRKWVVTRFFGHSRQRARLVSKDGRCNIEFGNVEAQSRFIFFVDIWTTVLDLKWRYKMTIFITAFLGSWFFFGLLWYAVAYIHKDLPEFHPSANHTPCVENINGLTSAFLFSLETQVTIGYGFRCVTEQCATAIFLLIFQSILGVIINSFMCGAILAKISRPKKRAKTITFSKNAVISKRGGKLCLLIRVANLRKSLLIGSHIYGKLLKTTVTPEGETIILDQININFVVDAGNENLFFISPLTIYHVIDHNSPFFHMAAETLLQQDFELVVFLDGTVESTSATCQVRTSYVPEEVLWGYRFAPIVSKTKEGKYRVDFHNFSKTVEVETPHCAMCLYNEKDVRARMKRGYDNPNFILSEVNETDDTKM
# PKD1 kinase inh: inhibitors of human PKD1 kinase, biochemical, fluorescence polarization. Serine/threonine-protein kinase D1 (Homo sapiens), Q15139. PKD1 kinase fluorescence polarization assay. inhibition, % (no concentration beside the values). hit rate 0.056% among 200,000. AID 797, 2007; in the data active = inhibition above about 50%
# Cl transport mod: KCC2 cotransporter modulators, thallium flux, primary screen, cell-based, HEK293 KCC2, FluoZin-2 fluorescence, MLSMR. Solute carrier family 12 member 5 (Homo sapiens), Q9H2X9. KCC2 cells, thallium flux FluoZin-2 fluorescence. B-score of Tl+ flux slope (higher = more flux/activation; lower = inhibition) at 10 µM. hit rate 2.2% among 190,000;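 active = thallium flux slope and its plate-corrected score both differing from the plate sample mean at a set confidence after two filtering rounds, in either direction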;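 also: slope of fluorescence scaled to starting intensity during 10 to 20 s after thallium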
# Rad51 HR inh: human RAD51 strand exchange inhibitors, primary screen, biochemical, fluorescence. DNA repair protein RAD51 homolog 1 (Homo sapiens), Q06609. hRad51 DNA strand exchange, fluorescence dequenching. inhibition, % at 10 µM. hit rate 0.085% among 200,000;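 active = inhibition above 40% at the single screening dose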;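 also: 0% = DMSO control wells and 100% = blanks with heterologous ssDNA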
#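 material = hRad51 filaments on single-stranded DNA | timing = filaments 15 min 37 °C, then compound 30 min | signal = FRET fluorescence dequenching, excitation 485 nm, emission 520 nm | benchmarks = control wells and blank wells on each plate | evaluation = percent inhibition relative to plate controls and blanks | compound = 10 µM final, single point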
# ROMK hit retest: ROMK channel modulator hit retest, confirmation, cell-based, thallium flux, duplicate, resupplied hits | shares compounds with ROMK primary | fluorescence ratio; stronger effect = lower value | normalized thallium flux (F/F0 slope) at 10 µM | hit rate 54% among 3,000 | AID 1917, 2009;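 active = Flux at 10 µM at least 3 SD below or above vehicle control mean in one or both replicates; inconclusive = no clear call, values can overlap the other calls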
# * = called active by the depositor; ? = inconclusive; · = no result shown. This is a sample that favours compounds with a hit; in the whole collection about 3% have one here.
SMILES,ROMK primary,PKD1 kinase inh,Cl transport mod,Rad51 HR inh,ROMK hit retest
CC(=O)c1cc2c(cc1NC(=O)c1ccccc1C)OCO2,-0.973,-5.4,0.727,-9.0,·
CSc1ncccc1C(=O)Nc1nnc(C2CC2)s1,-0.4,-1.9,0.398,-30.2,·
CCOC(=O)c1c(-c2ccccc2)csc1NC(=O)CSc1nnc(C)s1,-0.165,-12.3,0.0988,25.1,·
Cc1noc(C)c1CS(=O)(=O)c1ccc(Br)cc1,·,-3.9,-0.0425,·,0.0819
CCOc1cccc(NC(=O)/C(C#N)=C\c2cccnc2)c1,-3.28*,-0.1,-0.419,·,0.0467*
Cc1cccc(NC(=S)N2CCOCC2)c1C,·,-10.6,1.22,-1.4,·
CCC1(c2ccc(F)cc2)NC(=O)N(CC(=O)Nc2ccc(S(N)(=O)=O)cc2)C1=O (stereo not given),-0.924,-3.9,-1.04,4.0,·
S=c1[nH]c2ccc(Cl)cc2[nH]1,0.942,-1.6,0.339,5.5,·
CCOC(=O)N1CCN(C(=O)c2cc(COc3ccc4ncccc4c3)on2)CC1,1.21,1.9,-0.711,-5.7,·
O=C(NNC(=S)Nc1ccc(Br)cc1Cl)c1ccncc1,5.99*,2.2,0.113,5.2,0.109*
Fc1ccc(-c2[nH]ncc2CN(CC2CCC2)CC2CCCO2)c(F)c1 (stereo not given),-0.0808,2.2,0.251,1.4,·
CCn1c(C)cs/c1=N\C(=S)Nc1ccccc1C,3.23*,-7.8,0.00849,3.0,0.0696
C=C(C)COc1ccc(-c2[nH]ncc2-c2ccc(OC)c(OC)c2)c(O)c1,3.76*,-8.8,0.138,1.6,0.0882
CCC1(c2ccc(F)cc2)NC(=O)N(CC(=O)Nc2cc(S(=O)(=O)N(C)C)ccc2Cl)C1=O (stereo not given),0.378,-5.5,-1.24,7.4,·
O=C1c2ccccc2C(=O)N1CCCCSc1nc2ccccc2c(=O)n1CCCN1CCOCC1,-3*,5.0,-0.214,-6.6,0.0536*
COc1ccc(-n2c(C)cc(/C=C3\SC(=S)N(Cc4ccco4)C3=O)c2C)cc1,-0.134,-6.0,1.23,-60.5,·
N#CC(C#N)=C1C=CC=CN1/C(=C\c1ccco1)C(=O)c1ccccc1,-6.04*,12.3,-1.84,-3.5,0.0358*
Cc1cccc(OCC(O)Cn2c(=N)n(Cc3ccccc3)c3ccccc32)c1 (stereo not given),·,·,-0.357,-2.2,·
O=C(NC1CCCCC1)C(c1cccnc1)N(CCc1ccccc1)C(=O)Cc1cccs1 (stereo not given),·,-6.8,0.207,·,·
CCOC(=O)c1c(-c2ccccc2)csc1NC(=O)CCN1C(=O)c2ccccc2C1=O,·,-8.9,1.38,-1.9,·
OCCCCNCc1ccc(OCc2ccc(Cl)cc2Cl)cc1,·,-7.3,-0.718,-5.7,0.0525*
Cc1[nH]c2ccccc2c1CN1CCN(c2ccccn2)CC1,-3.67*,·,0.138,5.8,0.0648*
Cc1ccc(NC(=O)c2ccc(OC(F)(F)F)cc2)cc1S(=O)(=O)N(C)C,·,2.1,1.57,4.3,·
Cc1ccc(NNc2c(C)nc3ccccc3nc2=O)cc1,2.72*,-6.7,-0.178,-12.5,0.105*
CCOc1cc(-c2cc(-c3ccc(N)cc3)nc(N)c2C#N)ccc1O,4.98*,0.8,-2.8,-3.7,0.0902
SMILES,ROMK primary,PKD1 kinase inh,Cl transport mod,Rad51 HR inh,ROMK hit retest
CCCS(=O)(=O)c1c(S(=O)(=O)CCC)c2cnccn2c1C(=O)c1ccc(CC)cc1,-4.06*,-6.9,0.412,-4.7,0.0655*
C/C(Cn1nnc2ccccc21)=N\NC(=O)c1cccc(Br)c1,·,-6.8,0.575,0.1,·
Cc1cc(=O)oc2c(C(=O)/C=C\c3cccs3)c(O)ccc12,-5.71*,8.8,0.0276,·,0.05*
O=C(/C=C/c1cccs1)N1CCCCC1,0.000868,1.7,-0.728,-2.1,·
Cc1ccc(S(=O)(=O)CCN2CCC(n3cccc3)CC2)cc1,·,·,·,23.8,·
CCOC(=O)c1c(/N=C/c2ccc(C)cc2O)sc2c1CCC2,-2.44*,-8.4,0.877,-15.3,0.0389*
Cc1cccc(NC(=O)CCC(=O)Nc2nnc(C(F)(F)F)s2)c1,·,·,-0.0412,·,·
CCOC(=O)C1=C(O)/C(=C/c2ccc(OCC(=O)O)c(OC)c2)SC1=Nc1ccc(OC)cc1,·,0.0,-0.264,·,0.0809
CC(CCc1ccccc1)NC(=O)/C=C/c1ccccc1 (stereo not given),·,-1.1,-1.36,-5.2,·
CCCS(=O)(=O)c1c(S(=O)(=O)CCC)c2cnccn2c1C(=O)c1ccc(F)cc1,0.163,-2.4,0.462,0.6,·
N#C/C(=C\c1ccc(O)c(Br)c1)C(=O)NCc1ccccc1,3.62*,13.6,-0.892,31.9,0.0661*
Cc1cccc(C)c1NC(=O)C(c1ccc([N+](=O)[O-])cc1)N(C)C(=O)c1ccccn1 (stereo not given),0.0337,-8.3,0.861,·,·
O=S(=O)(Nc1ccc(-n2cnnn2)cc1)c1ccc(F)c(F)c1F,·,·,-0.0261,12.3,·
Cc1cccc(C)c1NC(=O)C(=O)NCc1ccccn1,·,5.8,-0.142,-3.5,·
O=C(Nc1ccc(O)cc1)C1CC=CCC1 (stereo not given),·,9.2,0.436,-1.3,0.0733
O=C(COc1ccc(Cl)cc1[N+](=O)[O-])N1CCCCCC1,-1.79*,-7.2,-1.79,7.7,?
C=CCn1c(SCC(=O)c2c(N)n(CCC)c(=O)n(C)c2=O)nnc1-c1ccncc1,0.0374,-1.7,0.00998,3.1,·
COc1ccc(C2CC(C)(c3ccc(OC)cc3)Nc3ccccc3N2)cc1 (stereo not given),·,·,0.927,·,0.0872
CCc1nnc(NC(=O)Cc2cc(OC)c(OC)c(OC)c2)s1,0.0831,-5.9,-0.457,-3.6,·
COCCn1nnnc1C(c1cc(OC)ccc1OC)N1CCc2ccccc2C1 (stereo not given),-2.05*,7.9,0.216,10.1,0.0781
CCCCCc1ccc(OCCCC[n+]2cccc(C)c2)c(CCCCC)c1,-1.95,1.6,0.783,1.1,·
Cc1ccc(C(NC(=O)NC(C)c2ccccc2)C(Cl)(Cl)Cl)cc1F (stereo not given),·,-2.9,0.951,-8.5,·
CC[C@H](C)[C@H](NC(N)=O)C(=O)Nc1ccc(NC(C)=O)cc1,·,·,0.283,·,0.0824
C/C(=N\NC(=O)CNc1cccc(C(F)(F)F)c1)c1ccc(Br)cc1,0.064,-8.6,-0.0464,2.3,·
O=C(CSCc1ccc(Cl)cc1)Nc1ccccc1O,2.27*,0.5,0.109,5.2,0.074
COC(=O)c1ccc(C(=O)Nc2nnc(-c3cccnc3)o2)cc1,0.621,-7.5,1.16,2.3,·
Cc1ccc(/C=C/C(=O)c2ccccc2O)cc1,0.018,·,-0.207,10.9,·
